From ChEMBL document CHEMBL5030566, “First-in-Class Inhibitors of the Ribosomal Oxygenase MINA53” (J Med Chem, 2021)
Calls of active or inactive are those of the source. The calls are words filed in the database; no cut-off is given here.

Columns and labels:
U-87 MG [1] = test: Inhibition of KDM4 in human U-87MG cells assessed as increase in H3K9me3 level after 48 hrs by immunofluorescence analysis; type: cell-based
Outline: (§1)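 U-87MG on coverslips, treated 24 h after plating with 50 μM compound for 48 h. Reference inhibitors: CPI-455 25 μM (KDM5), IOX-1 100 μM (KDM4), GSK-J4 10 μM (KDM6). PFA-fixed cells immunostained for H3K4me3, H3K9me3 or H3K27me3 with DAPI counterstain. Per-cell nuclear intensity quantified, ≥50 cells per condition; Mann–Whitney test vs DMSO.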

U-87 MG [2] = test: Cytotoxicity against human U-87MG cells assessed as doxorubicin sensitization after 24 hrs in presence of doxorubicin by MTT assay; type: functional, cell-based; settings: U-87MG ATCC
Outline: (§2)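 U-87MG in RPMI with 10% FBS. Treated 24 h with doxorubicin alone, test compound alone, or both at a fixed doxorubicin:compound ratio of 1:20. Viability read by MTT absorbance and expressed as treated/control ×100. Mean ± SD of two independent experiments, each in triplicate.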

U-87 MG [3] = test: Inhibition of KDM6 in human U-87MG cells assessed as increase in H3K27me3 level after 48 hrs by immunofluorescence analysis; type: cell-based; outline: as §1
OCI-AML2 = test: Antiproliferative activity against human OCI-AML2 cells at 100 uM incubated for 48 hrs by WST-1 assay; type: functional, cell-based
Outline: (§3)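 Leukemia/lymphoma lines plated in triplicate at 5×10^3 cells/well. Exposed to increasing compound concentrations (maximum 100 μM) for 48 h at 37 °C, 5% CO2. WST-1 reagent then added for 1 h. IC50 obtained by nonlinear regression of dose–response curves.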

U-87 MG [4] = test: Induction of apoptosis in human U87-MG cells assessed as increase in apoptotic cells at 10 uM after 24 hrs in presence of 0.5 uM doxorubicin by propidium iodide staining based flow cytometry analysis; type: functional, U-87MG ATCC
Outline: (§4)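 U-87MG treated 24 h with 10 μM compound, alone or with 0.5 μM doxorubicin. Cell-cycle phases and Sub-G1 fraction scored; three independent experiments.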

HEK-293T = test: Antiproliferative activity against human HEK293T cells at 10 to 100 uM incubated for 72 to 120 hrs by MTT assay; type: functional, cell-based; settings: dose 10-100 µM, time 72-120 hrs
Outline: (§5)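 HEK293T or HeLa grown in DMEM with 10% FBS, mycoplasma-tested and STR-authenticated. Compounds added 24 h after seeding at 10–100 μM for 72–120 h; 0.5% DMSO as control. Viability by MTT colorimetric assay, expressed as treated/control ×100.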

U-87 MG [5] = test: Induction of DNA damage in human U-87MG cells assessed as increase in gamma H2AX phosphorylation at ser139 at 20 uM by Western blot analysis; type: functional, cell-based; settings: U-87MG ATCC
U-87 MG [6] = test: Synergistic cytotoxicity against human U-87MG cells assessed as combinantion index at ED75 after 24 hrs in presence of doxorubicin by MTT assay; type: functional, U-87MG ATCC
Outline: (§6)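 Doxorubicin combined with inhibitor at a fixed 1:20 concentration ratio, 24 h exposure, U-87MG viability read by MTT. Combination index calculated with the CI equation and plotted against fractional growth inhibition. CI <0.9 is scored as synergism, 0.9–1.1 as additivity, >1.1 as antagonism. Mean of two independent experiments in triplicate.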

U-87 MG [7] = test: Antiproliferative activity against human U-87 MG cells incubated for 72 to 120 hrs by MTT assay; type: functional, cell-based; settings: U-87MG ATCC, time 72-120 hrs
Outline: (§7)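 HT-29, U-87MG or MKN-45 in RPMI with 10% FBS and L-glutamine. Seeded in sextuplicate at 1.5×10^3 cells/well; compounds at 10–100 μM added after 24 h and left 72, 96 or 120 h; 0.5% DMSO control. MTT absorbance read; viability as treated/control ×100. Mean ± SD of two independent experiments in triplicate.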

U-87 MG [8] = test: Synergistic cytotoxicity against human U-87MG cells assessed as combinantion index at ED90 after 24 hrs in presence of doxorubicin by MTT assay; type: functional, U-87MG ATCC; outline: as §6
KARPAS-299 = test: Antiproliferative activity against human KARPAS-299 cells at 100 uM incubated for 48 hrs by WST-1 assay; type: functional, cell-based; outline: as §3
U-87 MG [9] = test: Induction of apoptosis in human U87-MG cells assessed as increase in sub-G1 cells at 10 uM after 24 hrs by propidium iodide staining based flow cytometry analysis; type: functional, cell-based; settings: U-87MG ATCC; outline: as §4
HT-29 = test: Antiproliferative activity against human HT-29 cells at 10 to 100 uM incubated for 72 to 120 hrs by MTT assay; type: functional, cell-based; settings: dose 10-100 µM, time 72-120 hrs; outline: as §7
U-87 MG [10] = test: Induction of cell cycle arrest in human U-87MG cells assessed as accumulation of cells at G2/M phase at 10 uM after 24 hrs by propidium iodide staining based flow cytometry analysis; type: functional; settings: U-87MG ATCC; outline: as §4
HEK293T [11] = test: Binding affinity to NO66 in HEK293T cells assessed as substrate trapping using RPL8 as substrate at 100 uM after 18 hrs by immunoprecipitation analysis; type: cell-based; settings: Homo sapiens
Outline: (§8)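 HEK293T transiently expressing HA-MINA53, HA-NO66 or empty vector. Treated with 100 μM compound or 0.5% DMSO for 18 h. Cells lysed 1 h at 4 °C in JIES buffer; anti-HA agarose IP overnight, washed, eluted with HA peptide. Blots probed for RPL27A (MINA53) or RPL8 (NO66).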

Kasumi 1 = test: Antiproliferative activity against human Kasumi 1 cells at 100 uM incubated for 48 hrs by WST-1 assay; type: functional, cell-based; outline: as §3
HeLa [12] = test: Binding affinity to MINA53 in HeLa cells assessed as substrate trapping using RPL27A as substrate at 100 uM after 18 hrs by immunoprecipitation analysis; type: cell-based; settings: Homo sapiens
HeLa [13] = test: Antiproliferative activity against human HeLa cells at 10 to 100 uM incubated for 72 to 120 hrs by MTT assay; type: functional, cell-based; settings: dose 10-100 µM, time 72-120 hrs; outline: as §5
MKN-45 = test: Antiproliferative activity against human MKN-45 cells at 10 to 100 uM incubated for 72 to 120 hrs by MTT assay; type: functional, cell-based; settings: dose 10-100 µM, time 72-120 hrs; outline: as §7
U-87 MG [14] = test: Synergistic cytotoxicity against human U-87MG cells assessed as combinantion index at ED50 after 24 hrs in presence of doxorubicin by MTT assay; type: functional, U-87MG ATCC; outline: as §6
U-937 = test: Antiproliferative activity against human U-937 cells at 100 uM incubated for 48 hrs by WST-1 assay; type: functional, cell-based; outline: as §3
HEK293T [15] = test: Binding affinity to MINA53 in HEK293T cells assessed as substrate trapping using RPL27A as substrate at 100 uM after 18 hrs by immunoprecipitation analysis; type: cell-based; settings: Homo sapiens; outline: as §8
[16] = Antiproliferative activity against human IMS-M2 cells at 100 uM incubated for 48 hrs by WST-1 assay; type: functional, cell-based; outline: as §3
U-87 MG [17] = test: Binding affinity to MINA53 in U-87MG cells assessed as substrate trapping using RPL27A as substrate at 100 uM after 18 hrs by immunoprecipitation analysis; type: cell-based; settings: Homo sapiens
MV4-11 = test: Antiproliferative activity against human MV4-11 cells at 100 uM incubated for 48 hrs by WST-1 assay; type: functional, cell-based; outline: as §3
U-87 MG [18] = test: Synergistic cytotoxicity against human U-87MG cells assessed as reduction in cell viability at 20 uM after 24 hrs in presence of doxorubicin by MTT assay; type: functional, U-87MG ATCC; outline: as §2
U-87 MG [19] = test: Inhibition of KDM5 in human U-87MG cells assessed as increase in H3K4me3 level after 48 hrs by immunofluorescence analysis; type: cell-based; outline: as §1
U-87 MG [20] = test: Cytotoxicity against human U-87MG cells assessed as reduction in cell viability after 24 hrs in presence of doxorubicin by MTT assay; type: functional, cell-based; settings: U-87MG ATCC; outline: as §2
OCI-AML-3 = test: Antiproliferative activity against human OCI-AML-3 cells at 100 uM incubated for 48 hrs by WST-1 assay; type: functional, cell-based; outline: as §3
NB-4 = test: Antiproliferative activity against human NB-4 cells at 100 uM incubated for 48 hrs by WST-1 assay; type: functional, cell-based; outline: as §3
U-87 MG [21] = test: Antagonist cytotoxicity against human U-87MG cells assessed as reduction in cell viability at 20 uM after 24 hrs in presence of doxorubicin by MTT assay; type: functional, cell-based; settings: U-87MG ATCC; outline: as §2
HL-60 = test: Antiproliferative activity against human HL-60 cells at 100 uM incubated for 48 hrs by WST-1 assay; type: functional, cell-based; outline: as §3
Homo sapiens [22] = species: Homo sapiens; test: Inhibition of recombinant human MINA53 expressed in Escherichia coli BL21 (DE3) using RPL27A G31RGNAGGLHHHRINFDKYHP49 as substrate at 100 uM preincubated for 15 mins followed by substrate addition and measured after 30 to 60 mins by RapidFire Mass spectrometry assay; settings: time 45-75 min
Homo sapiens [23] = species: Homo sapiens; test: Inhibition of recombinant human NO66 expressed in Escherichia coli BL21 (DE3) using RPL8 N205PVEHPFGGGNHQHIGKPST224 as substrate at 100 uM preincubated for 15 mins followed by substrate addition and measured after 30 to 60 mins by RapidFire Mass spectrometry assay; settings: time 45-75 min
Outline: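 NO66 (E. coli BL21(DE3)-R3-pRARE2, TEV-cleaved) at 375 nM in 50 mM MES pH 7.0, 150 mM NaCl. Preincubated 15 min with compound. […] Formic-acid quench, RapidFire SPE-MS % hydroxylation.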

SMILES	inhibition (U-87 MG [1])	Activity (U-87 MG [2])	inhibition (U-87 MG [3])	IC50 (OCI-AML2)	Activity (U-87 MG [4])	Activity (HEK-293T)	Activity (U-87 MG [5]; TDE = time-dependent effect)	CI (U-87 MG [6])	Activity (U-87 MG [7])	CI (U-87 MG [8])	IC50 (KARPAS-299)	Activity (HT-29)	Activity (U-87 MG [10])	IC50 (Kasumi 1)	Activity (MKN-45)	CI (U-87 MG [14])	IC50 (U-937)	IC50 [16]	IC50 (MV4-11)	IC50 (OCI-AML-3)	also measured
O=C(O)c1cnc(SCCCc2ccccc2)[nH]c1=O	inactive	Dose-Dependent Effect	inactive	Not Active	60%	Active	Tde	0.13	Active	0.18	Not Active	inactive	Active	Not Active	Active	0.21	Not Active	Not Active	Not Active	Not Active	Activity (U-87 MG [9]): Active; Activity (HEK293T [11]): inactive; Activity (HeLa [12]): Active; Activity (HeLa [13]): Active; Activity (HEK293T [15]): Active; Activity (U-87 MG [17]): Active; Activity (U-87 MG [18]): 75%; inhibition (U-87 MG [19]): inactive; Activity (U-87 MG [20]): Dose-Dependent Effect
O=C(O)c1c[nH]c(=S)[nH]c1=O				Not Active				1	inactive	1	Not Active	inactive	inactive	Not Active	inactive	1	Not Active	Not Active	Not Active	Not Active	Activity (U-87 MG [5]): inactive; IC50 (NB-4): Not Active; Activity (U-87 MG [21]): Active; IC50 (HL-60): Not Active
COC(=O)c1cnc(SCCCc2ccccc2)[nH]c1=O									Active			Active			Active						
O=C(O)CCNc1cc(N2CCc3ccccc3CC2)nc(-c2ccccn2)n1																					inhibition (Homo sapiens [22]): inactive; inhibition (Homo sapiens [23]): inactive
O=C(O)c1cnc(SCCc2ccccc2)[nH]c1=O	inactive	Dose-Dependent Effect	inactive	Not Active	60%	Active	Tde	0.63	Active	22.1	Not Active	inactive	Active	Not Active	Active	0.32	Not Active	Not Active	Not Active	Not Active	Activity (U-87 MG [9]): Active; Activity (HEK293T [11]): inactive; Activity (HeLa [12]): Active; Activity (HeLa [13]): Active; Activity (HEK293T [15]): Active; Activity (U-87 MG [17]): Active; Activity (U-87 MG [18]): 75%; inhibition (U-87 MG [19]): inactive; Activity (U-87 MG [20]): Dose-Dependent Effect
